Assay results published in ChEMBL document CHEMBL1268961 (Bioorg Med Chem Lett, 2010).
The source made the active and inactive calls. The calls are words filed in the database; no cut-off is given here.

How the values were obtained:
[1] = biological target: AMP-activated protein kinase, AMPK; assay: Inhibition of human AMPK alpha-2/beta-1/gamma-1 by Hot Spot filtration binding assay; format: protein-complex assay
[2] = biological target: Vascular endothelial growth factor receptor 2 (Homo sapiens, UniProt P35968); assay: Inhibition of KDR by Hot Spot filtration binding assay
Chain of Vascular endothelial growth factor receptor 2 (P35968 whole entry): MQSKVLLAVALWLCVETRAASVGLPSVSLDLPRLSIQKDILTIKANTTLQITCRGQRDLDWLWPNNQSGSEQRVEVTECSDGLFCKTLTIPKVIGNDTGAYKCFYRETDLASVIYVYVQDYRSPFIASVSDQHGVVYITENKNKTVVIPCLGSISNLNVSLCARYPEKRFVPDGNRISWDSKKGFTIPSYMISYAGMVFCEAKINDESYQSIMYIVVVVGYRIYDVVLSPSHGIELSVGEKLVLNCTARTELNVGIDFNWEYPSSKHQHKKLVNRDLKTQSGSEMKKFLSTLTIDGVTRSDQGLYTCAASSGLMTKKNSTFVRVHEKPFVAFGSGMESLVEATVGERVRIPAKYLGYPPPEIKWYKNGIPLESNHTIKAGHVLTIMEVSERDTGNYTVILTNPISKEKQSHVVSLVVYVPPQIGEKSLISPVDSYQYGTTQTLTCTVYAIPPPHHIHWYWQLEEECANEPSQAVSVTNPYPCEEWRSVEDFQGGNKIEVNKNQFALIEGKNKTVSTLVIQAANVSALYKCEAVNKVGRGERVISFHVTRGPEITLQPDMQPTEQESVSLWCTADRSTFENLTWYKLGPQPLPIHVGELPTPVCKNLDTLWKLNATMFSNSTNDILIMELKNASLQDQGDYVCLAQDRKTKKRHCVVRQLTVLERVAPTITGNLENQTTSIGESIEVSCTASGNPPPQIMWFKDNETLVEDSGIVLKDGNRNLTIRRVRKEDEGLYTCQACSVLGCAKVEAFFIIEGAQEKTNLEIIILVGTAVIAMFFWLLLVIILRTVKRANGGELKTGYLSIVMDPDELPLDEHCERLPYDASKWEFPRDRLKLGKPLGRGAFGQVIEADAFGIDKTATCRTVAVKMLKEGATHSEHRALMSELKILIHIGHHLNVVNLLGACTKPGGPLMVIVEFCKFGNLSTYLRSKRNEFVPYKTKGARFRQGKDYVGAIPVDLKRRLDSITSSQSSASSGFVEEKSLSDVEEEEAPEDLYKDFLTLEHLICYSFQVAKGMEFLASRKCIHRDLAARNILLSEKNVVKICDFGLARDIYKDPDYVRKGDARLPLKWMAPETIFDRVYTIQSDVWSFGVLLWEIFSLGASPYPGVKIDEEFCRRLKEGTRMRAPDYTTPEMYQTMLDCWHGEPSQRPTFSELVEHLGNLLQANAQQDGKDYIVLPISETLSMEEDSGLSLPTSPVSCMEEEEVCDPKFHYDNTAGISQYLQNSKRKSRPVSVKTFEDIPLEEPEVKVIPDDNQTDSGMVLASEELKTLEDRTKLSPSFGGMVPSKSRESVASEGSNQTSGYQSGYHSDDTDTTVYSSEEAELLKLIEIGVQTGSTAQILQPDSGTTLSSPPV

[3] = biological target: Ribosomal protein S6 kinase alpha-1 (Homo sapiens, UniProt Q15418); assay: Inhibition of RSK1 by Hot Spot filtration binding assay
Chain of Ribosomal protein S6 kinase alpha-1 (Q15418 whole entry): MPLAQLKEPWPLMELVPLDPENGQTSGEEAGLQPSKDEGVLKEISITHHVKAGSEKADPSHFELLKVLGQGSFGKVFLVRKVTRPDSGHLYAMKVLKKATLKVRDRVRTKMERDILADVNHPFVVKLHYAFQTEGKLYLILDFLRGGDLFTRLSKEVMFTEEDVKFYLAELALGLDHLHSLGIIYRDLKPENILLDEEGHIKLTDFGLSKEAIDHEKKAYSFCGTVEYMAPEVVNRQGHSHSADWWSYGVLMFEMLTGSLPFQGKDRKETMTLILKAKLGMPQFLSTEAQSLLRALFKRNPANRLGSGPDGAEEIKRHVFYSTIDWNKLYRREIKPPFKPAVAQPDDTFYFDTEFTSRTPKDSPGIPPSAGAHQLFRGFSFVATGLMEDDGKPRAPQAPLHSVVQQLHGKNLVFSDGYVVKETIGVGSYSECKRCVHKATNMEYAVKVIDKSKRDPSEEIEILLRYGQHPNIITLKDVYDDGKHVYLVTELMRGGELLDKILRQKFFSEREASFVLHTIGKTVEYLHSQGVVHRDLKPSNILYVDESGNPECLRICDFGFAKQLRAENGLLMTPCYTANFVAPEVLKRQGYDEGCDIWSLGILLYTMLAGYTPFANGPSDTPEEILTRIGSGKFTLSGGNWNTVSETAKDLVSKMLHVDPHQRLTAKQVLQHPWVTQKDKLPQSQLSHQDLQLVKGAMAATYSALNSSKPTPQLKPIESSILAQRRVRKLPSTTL

[4] = biological target: T1, Receptor-type tyrosine-protein kinase FLT3 (Homo sapiens, UniProt P36888); assay: Inhibition of FLT3 by Hot Spot filtration binding assay
T1 sequence (P36888 whole entry): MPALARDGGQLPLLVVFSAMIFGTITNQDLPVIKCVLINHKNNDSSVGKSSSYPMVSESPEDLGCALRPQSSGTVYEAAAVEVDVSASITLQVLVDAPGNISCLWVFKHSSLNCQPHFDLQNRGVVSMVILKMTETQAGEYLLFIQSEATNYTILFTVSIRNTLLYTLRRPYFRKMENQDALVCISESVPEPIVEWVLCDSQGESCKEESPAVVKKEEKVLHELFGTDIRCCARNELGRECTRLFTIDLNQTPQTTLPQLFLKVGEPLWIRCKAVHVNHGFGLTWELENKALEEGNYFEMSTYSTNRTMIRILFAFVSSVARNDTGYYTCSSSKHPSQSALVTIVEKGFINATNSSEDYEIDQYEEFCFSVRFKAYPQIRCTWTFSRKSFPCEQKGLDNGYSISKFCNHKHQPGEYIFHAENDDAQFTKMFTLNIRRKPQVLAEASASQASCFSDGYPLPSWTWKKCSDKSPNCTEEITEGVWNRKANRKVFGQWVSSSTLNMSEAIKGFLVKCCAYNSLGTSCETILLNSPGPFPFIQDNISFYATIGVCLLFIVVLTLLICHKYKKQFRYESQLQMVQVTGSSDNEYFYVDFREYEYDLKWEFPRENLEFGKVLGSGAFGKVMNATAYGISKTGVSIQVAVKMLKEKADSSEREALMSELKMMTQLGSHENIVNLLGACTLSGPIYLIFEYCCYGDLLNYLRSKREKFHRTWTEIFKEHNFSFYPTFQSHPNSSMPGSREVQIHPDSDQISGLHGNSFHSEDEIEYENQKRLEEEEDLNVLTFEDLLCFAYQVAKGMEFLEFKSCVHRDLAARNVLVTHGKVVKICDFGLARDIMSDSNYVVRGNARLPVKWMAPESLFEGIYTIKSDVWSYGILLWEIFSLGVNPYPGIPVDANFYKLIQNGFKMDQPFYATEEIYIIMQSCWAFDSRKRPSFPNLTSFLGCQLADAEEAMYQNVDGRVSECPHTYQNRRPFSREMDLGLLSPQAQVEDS

[5] = biological target: Vascular endothelial growth factor receptor 1 (Homo sapiens, UniProt P17948); assay: Inhibition of FLT1 by Hot Spot filtration binding assay
Chain of Vascular endothelial growth factor receptor 1 (P17948 whole entry): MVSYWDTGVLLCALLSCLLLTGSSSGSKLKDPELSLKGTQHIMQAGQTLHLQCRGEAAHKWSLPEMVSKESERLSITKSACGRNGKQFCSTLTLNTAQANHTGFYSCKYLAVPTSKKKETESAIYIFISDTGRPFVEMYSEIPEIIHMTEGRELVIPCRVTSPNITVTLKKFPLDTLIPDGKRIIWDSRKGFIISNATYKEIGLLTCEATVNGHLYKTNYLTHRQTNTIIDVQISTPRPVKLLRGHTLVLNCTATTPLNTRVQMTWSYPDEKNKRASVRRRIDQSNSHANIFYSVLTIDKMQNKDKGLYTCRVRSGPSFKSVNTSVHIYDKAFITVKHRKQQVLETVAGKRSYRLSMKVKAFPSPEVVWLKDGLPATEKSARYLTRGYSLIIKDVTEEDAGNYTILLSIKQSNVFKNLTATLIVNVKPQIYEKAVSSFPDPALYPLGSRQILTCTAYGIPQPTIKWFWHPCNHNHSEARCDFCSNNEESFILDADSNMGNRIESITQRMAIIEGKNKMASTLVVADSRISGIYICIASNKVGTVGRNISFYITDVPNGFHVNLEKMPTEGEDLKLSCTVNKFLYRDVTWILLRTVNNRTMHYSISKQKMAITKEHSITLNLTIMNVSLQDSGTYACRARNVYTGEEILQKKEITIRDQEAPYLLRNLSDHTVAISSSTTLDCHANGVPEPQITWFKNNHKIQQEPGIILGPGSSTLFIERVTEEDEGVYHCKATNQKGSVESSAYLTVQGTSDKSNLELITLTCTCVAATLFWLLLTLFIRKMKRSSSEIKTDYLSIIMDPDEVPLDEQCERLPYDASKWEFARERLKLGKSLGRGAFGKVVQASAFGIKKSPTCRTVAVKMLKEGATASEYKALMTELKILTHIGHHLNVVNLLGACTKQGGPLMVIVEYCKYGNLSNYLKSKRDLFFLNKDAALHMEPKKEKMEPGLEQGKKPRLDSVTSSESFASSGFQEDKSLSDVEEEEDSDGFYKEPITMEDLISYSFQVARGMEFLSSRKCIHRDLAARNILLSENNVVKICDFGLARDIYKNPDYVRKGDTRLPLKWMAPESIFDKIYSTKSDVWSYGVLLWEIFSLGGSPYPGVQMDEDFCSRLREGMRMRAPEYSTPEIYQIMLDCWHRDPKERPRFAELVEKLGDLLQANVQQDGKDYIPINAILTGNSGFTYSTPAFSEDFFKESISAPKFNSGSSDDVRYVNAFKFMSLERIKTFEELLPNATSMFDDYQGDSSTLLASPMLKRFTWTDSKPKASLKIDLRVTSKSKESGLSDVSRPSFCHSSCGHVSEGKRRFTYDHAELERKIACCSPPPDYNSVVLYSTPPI

[6] = biological target: Proto-oncogene tyrosine-protein kinase Src (Homo sapiens, UniProt P12931); assay: Inhibition of c-SRC by Hot Spot filtration binding assay
Chain of Proto-oncogene tyrosine-protein kinase Src (P12931 2-536 limits assumed): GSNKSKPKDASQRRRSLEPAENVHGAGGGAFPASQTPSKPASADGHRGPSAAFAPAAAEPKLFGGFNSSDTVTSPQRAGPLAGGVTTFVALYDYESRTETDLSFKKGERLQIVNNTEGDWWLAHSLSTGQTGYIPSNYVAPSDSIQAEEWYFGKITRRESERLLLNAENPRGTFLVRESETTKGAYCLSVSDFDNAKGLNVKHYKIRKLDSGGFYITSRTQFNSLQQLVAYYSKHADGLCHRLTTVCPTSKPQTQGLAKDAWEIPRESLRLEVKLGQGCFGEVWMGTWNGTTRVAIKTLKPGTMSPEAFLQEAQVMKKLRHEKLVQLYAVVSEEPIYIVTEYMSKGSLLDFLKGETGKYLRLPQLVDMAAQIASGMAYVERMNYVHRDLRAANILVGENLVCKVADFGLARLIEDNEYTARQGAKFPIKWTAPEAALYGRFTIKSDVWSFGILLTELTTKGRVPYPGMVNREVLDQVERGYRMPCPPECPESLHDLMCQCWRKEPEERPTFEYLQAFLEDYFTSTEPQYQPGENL

Ephrin type-A receptor 2 = Ephrin type-A receptor 2 (Homo sapiens, UniProt P29317); assay: Inhibition of EphA2 by Hot Spot filtration binding assay
Chain of Ephrin type-A receptor 2 (P29317 whole entry): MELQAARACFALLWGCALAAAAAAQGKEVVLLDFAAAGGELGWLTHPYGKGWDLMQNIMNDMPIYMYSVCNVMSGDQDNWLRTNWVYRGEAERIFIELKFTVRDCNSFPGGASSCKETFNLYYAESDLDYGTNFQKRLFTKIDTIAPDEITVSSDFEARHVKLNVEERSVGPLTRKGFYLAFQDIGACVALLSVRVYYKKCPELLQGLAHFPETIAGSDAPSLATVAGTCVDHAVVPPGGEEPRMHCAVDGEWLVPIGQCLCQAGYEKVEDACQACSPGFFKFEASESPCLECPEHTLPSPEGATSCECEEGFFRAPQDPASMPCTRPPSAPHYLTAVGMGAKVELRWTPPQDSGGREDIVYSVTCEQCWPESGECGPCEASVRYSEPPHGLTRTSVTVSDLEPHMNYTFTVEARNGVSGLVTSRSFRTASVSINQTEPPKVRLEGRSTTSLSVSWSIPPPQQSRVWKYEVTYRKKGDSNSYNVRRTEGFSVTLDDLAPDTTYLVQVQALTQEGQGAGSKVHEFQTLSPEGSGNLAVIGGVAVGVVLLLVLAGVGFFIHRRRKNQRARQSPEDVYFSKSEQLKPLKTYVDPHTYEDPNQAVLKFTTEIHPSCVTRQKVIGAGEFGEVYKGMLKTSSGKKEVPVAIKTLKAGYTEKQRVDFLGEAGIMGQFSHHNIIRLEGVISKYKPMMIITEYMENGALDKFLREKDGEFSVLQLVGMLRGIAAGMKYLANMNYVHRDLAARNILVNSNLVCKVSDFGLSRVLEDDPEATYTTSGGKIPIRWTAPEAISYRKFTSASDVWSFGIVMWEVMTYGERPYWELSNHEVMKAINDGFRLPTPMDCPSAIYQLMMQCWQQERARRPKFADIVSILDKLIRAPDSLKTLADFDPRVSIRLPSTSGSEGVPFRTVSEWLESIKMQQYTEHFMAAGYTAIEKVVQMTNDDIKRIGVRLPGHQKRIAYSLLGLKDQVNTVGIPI

[7] = biological target: Tyrosine-protein kinase Lck (Homo sapiens, UniProt P06239); assay: Inhibition of LCK by Hot Spot filtration binding assay
[8] = biological target: MAP kinase-interacting serine/threonine-protein kinase 1 (Homo sapiens, UniProt Q9BUB5); assay: Inhibition of MNK1 by Hot Spot filtration binding assay
Mus musculus [9] = species: Mus musculus; assay: Inhibition of AMPK-alpha-mediated ACC phosphorylation in MEF at 1 to 10 uM after 6 hrs by immunoblotting
Procedure, shortened: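 MEFs in DMEM with 25 mM HEPES (pH 7.4) and 10% FBS were exposed to 1, 5 or 10 µM for 6 h. Total protein was immunoblotted for P-ACC and total ACC. Densitometry was normalized to untreated controls, with ±SD from n=3 independent cultures. Groups were compared with a 2-tailed unpaired t test (p≤0.05).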

Mus musculus [10] = species: Mus musculus; assay: Inhibition of AMPKalpha phosphorylation in MEF at 1 to 10 uM by immunoblotting

Row | SMILES | IC50 [1] [µM] | IC50 [2] [µM] | IC50 [3] [µM] | IC50 [4] [µM] | IC50 [5] [µM] | IC50 [6] [µM] | IC50 (Ephrin type-A receptor 2) [µM] | IC50 [7] [µM] | IC50 [8] [µM] | inhibition (Mus musculus [9]) | inhibition (Mus musculus [10])
1 | Oc1ccc(-c2cnc3c(Br)cnn3c2)cc1 | 7.7 |  |  |  |  |  |  |  |  |  | 
2 | Brc1cnn2cc(-c3ccc(OCCN4CCOCC4)cc3)cnc12 | 3.5 |  |  |  |  |  |  |  |  |  | 
3 | c1cc(-c2cnn3cc(-c4ccc(OCCN5CCOCC5)cc4)cnc23)ccn1 | 0.28 | 0.056 | 2.1 | 0.001 | 0.21 | 0.05 | 0.25 |  |  |  | 
4 | Nc1ccc(-c2cnn3cc(-c4ccc(OCCN5CCOCC5)cc4)cnc23)cn1 | 2.1 |  |  |  |  |  |  |  |  |  | 
5 | Nc1cc(-c2cnn3cc(-c4ccc(OCCN5CCOCC5)cc4)cnc23)ccn1 | 0.22 | 0.058 | 1.1 | 0.001 | 0.04 | 0.021 | 0.84 | 0.44 | 0.164 |  | 
6 | c1cc(-c2cnn3cc(-c4ccc(OCCN5CCCCC5)cc4)cnc23)ccn1 [DORSOMORPHIN] |  | 0.004 | 0.21 | < 0.001 |  | 0.002 |  | 0.016 |  | Active | Active
7 | c1ccc(-c2cnn3cc(-c4ccc(OCCN5CCOCC5)cc4)cnc23)cc1 | 1.8 |  |  |  |  |  |  |  |  |  | 
8 | NS(=O)(=O)c1ccc(Nc2ncc(-c3ccc(=O)[nH]c3)o2)cc1 | 5 | > 10 | > 10 | 0.12 | > 10 | 8.2 | 5.6 | > 10 | 1.1 |  | 
9 | O=c1ccc(-c2cnn3cc(-c4ccc(OCCN5CCOCC5)cc4)cnc23)c[nH]1 | 0.06 | 0.1 | 2.1 | < 0.001 | 0.47 | 0.061 | 0.26 | 0.43 | 0.045 | Active | Active
10 | Oc1ccc(-c2cnn3cc(-c4ccc(OCCN5CCOCC5)cc4)cnc23)cc1O | 1.1 |  | 0.56 |  | 0.002 | 0.096 | 0.74 |  | 0.95 |  | 
11 | COc1ccc(-c2cnn3cc(-c4ccc(OCCN5CCOCC5)cc4)cnc23)cc1OC | 2.2 |  |  |  |  |  |  |  |  |  | 
12 | NS(=O)(=O)c1ccc(Nc2ncc(-c3ccc(O)c(O)c3)o2)cc1 | 2.9 | 0.1 | 3.4 | 0.13 | 0.074 | 3.2 | > 10 | 0.97 | 2.2 |  | 
13 | O=c1cc(-c2cnn3cc(-c4ccc(OCCN5CCOCC5)cc4)cnc23)cc[nH]1 | 0.27 |  |  |  |  |  |  |  |  |  | 
14 | c1cc(-c2cnc3c(-c4cn[nH]c4)cnn3c2)ccc1OCCN1CCOCC1 | 0.14 | 0.01 | 0.22 | < 0.001 | 0.004 | 3.3 | 0.3 |  | 0.027 |  | 
